Screens: PubChem, Sanford-Burnham Center for Chemical Genomics
Hits are enriched below; roughly 3% of the tested compounds scored in any of these assays.
SENP8 block-1: blocks the human protease SENP8; 330,000 tested, 1.2% active; inhibition, % at 10 µM; purified SENP8, Z-RLRGG-aminoluciferin cleavage, luminescence; AID 2540; in the data active = inhibition above about 50%
Target sequence (Q96LD8 whole entry, looked up): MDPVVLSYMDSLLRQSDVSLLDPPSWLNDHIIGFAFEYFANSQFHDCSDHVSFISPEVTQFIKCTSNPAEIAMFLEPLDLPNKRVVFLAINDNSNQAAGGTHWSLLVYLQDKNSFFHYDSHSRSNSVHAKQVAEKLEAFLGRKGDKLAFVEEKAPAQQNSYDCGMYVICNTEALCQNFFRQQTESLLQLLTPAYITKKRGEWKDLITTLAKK
SENP8 block-2: SENP8 (human) protease inhibition. recombinant SENP8, Nedd8 substrate fluorescence. inhibition, % at 20 µM. 360,000 tested, 0.64% active. Q96LD8; in the data active = inhibition mostly above about 40%, no sharp cut-off; inactive = mostly below about 27%
SENP6 block: blocks the human protease SENP6 | 330,000 tested, 1.8% active | Recombinant SENP6 catalytic domain, aminoluciferin luminescence | inhibition, % at 10 µM | Q9GZR1;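 active = inhibition above about 50% at the single tested dose, limit read from the data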;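 also: plate controls were DMSO wells with enzyme for no effect and DMSO wells lacking enzyme for full effect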
SENP7 inh: blocks the human protease SENP7 | Q9BQF6 | recombinant SENP7, Z-RLRGG-aminoluciferin luminescence, 40 min | inhibition, % at 5 µM | 330,000 tested, 1.5% active | AID 434973;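 active = inhibition above about 50% at the single test dose, limit read from the data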;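 also: plate controls were DMSO with enzyme for no effect and no enzyme buffer wells for full effect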
Target sequence (Q9BQF6 706-1050 limits assumed): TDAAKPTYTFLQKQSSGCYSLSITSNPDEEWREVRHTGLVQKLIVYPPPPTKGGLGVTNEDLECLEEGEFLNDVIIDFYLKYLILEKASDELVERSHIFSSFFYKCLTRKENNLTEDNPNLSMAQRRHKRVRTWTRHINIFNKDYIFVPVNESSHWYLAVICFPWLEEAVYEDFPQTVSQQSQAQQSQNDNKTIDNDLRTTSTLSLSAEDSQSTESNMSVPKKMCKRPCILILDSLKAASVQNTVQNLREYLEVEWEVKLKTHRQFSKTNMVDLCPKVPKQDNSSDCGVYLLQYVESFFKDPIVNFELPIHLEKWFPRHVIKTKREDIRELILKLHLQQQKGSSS
UBC13 inh: inhibitors of human UBC13 polyubiquitin chain formation; inhibition, % at 20 µM; AID 485273; 330,000 tested, 0.47% active; TR-FRET; P61088; in the data active = inhibition above about 45%, passing the limit was not always enough
Apaf-1 inh: blocks human Apaf-1 apoptosome activity. inhibition, % at 20 µM. 330,000 tested, 0.71% active. O14727. reconstituted apoptosome caspase-3 activity, DEVD-Rh110 fluorescence. AID 489030; active = inhibition of at least 40% at 20 µM;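 also: plate controls were DMSO wells for no effect and DEVD-CHO caspase inhibitor wells for full effect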
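Material: reconstituted apoptosome with Apaf-1, cytochrome c, caspase-9, procaspase-3, dATP / Buffer or medium: pH 7.5 Hepes buffer with CHAPS, BSA, DTT / Also added: cytochrome c with DEVD-Rh110 / Schedule: compound with Apaf-1, dATP, procaspase-3 30 min, then 50 min reaction, room temperature / Technique: rhodamine 110 fluorescence at Ex 480/Em 540 nm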
SENP8 confirm: confirmation of human SENP8 protease inhibitors; Recombinant SENP8, Z-RLRGG-aminoluciferin luminescence, 60 min; shares compounds with SENP7 inh; 6,200 tested, 40% active; inhibition, % at 12.5 µM;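 active = mean inhibition across replicates above about 50%, limit read from the data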
SENP6 conf: confirmation of human SENP6 protease inhibitors. recombinant SENP6, Z-RLRGG-aminoluciferin luminescence. 6,200 tested, 58% active. AID 488915. shares compounds with SENP7 inh. inhibition, % at 12.5 µM
SENP7 confirm: human SENP7 inhibition, confirmed | shares compounds with SENP7 inh | recombinant SENP7, Z-RLRGG-aminoluciferin luminescence, 40 min | inhibition, % at 12.5 µM | 6,200 tested, 69% active
Casp3 select: inhibits human caspase-3 in SENP selectivity test. shares compounds with SENP7 inh. purified caspase-3, Z-DEVD-aminoluciferin luminescence, 60 min. inhibition, % at 12.5 µM. 6,200 tested, 60% active;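 active = mean inhibition above about 50%, limit read from the data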;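 also: plate controls were enzyme with DMSO for no effect and wells without caspase-3 for full effect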
Target sequence (P42574 28-227 limits assumed): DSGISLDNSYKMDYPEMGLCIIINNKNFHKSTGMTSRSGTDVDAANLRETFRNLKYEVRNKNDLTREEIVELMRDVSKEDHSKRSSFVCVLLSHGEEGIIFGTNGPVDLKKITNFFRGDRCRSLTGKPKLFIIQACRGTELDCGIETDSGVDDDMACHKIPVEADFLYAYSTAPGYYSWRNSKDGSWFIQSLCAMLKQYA
SENP luc ctr: luminescence interference (SENP counter-screen). shares compounds with SENP7 inh. Pre-incubated SENP8/Z-RLRGG-aminoluciferin, luciferase luminescence interference. inhibition, % at 12.5 µM. 6,200 tested, 39% active;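 active = mean inhibition above about 50% when retested at one dose, limit read from the data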;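 also: plate controls were DMSO wells with completed reaction for no effect and substrate without enzyme for full effect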
* = called active by the depositor; . = no result given.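 The calls were made as follows, unless noted: active = mean inhibition above about 50% in the one-dose retest (limit read from the data); inactive = the rest.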

SMILES | SENP8 block-1 | SENP8 block-2 | SENP6 block | SENP7 inh | UBC13 inh | Apaf-1 inh | SENP8 confirm | SENP6 conf | SENP7 confirm | Casp3 select | SENP luc ctr
Cc1cccc(NC(=S)NNC(=O)c2csc3c2CCCC3)c1 | 61.1* | 2.5 | 46.2 | -8.6 | -35.5 | 18.2 | 45.8 | 39.1 | 30.8 | 14.7 | 12.3
COc1ccc(-c2nc(C#N)c(N3CCCCCC3)o2)cc1 | 0.1 | -304.9 | -5.4 | 83.9* | 13.6 | 15.6 | 1.0 | 1.1 | -2.0 | -3.7 | -4.9
O=C(CSCc1ccco1)N1CCc2ccccc21 | 33.8 | 13.7 | 56.5* | 32.9 | 6.5 | 9.2 | 47.2 | 45.4 | 79.0* | 67.5* | 58.5*
N#CC1=C(N)SC(N)=C(C#N)C1c1ccnc2ccccc12 | -9.1 | -305.9 | 1.4 | -1.7 | -5.7 | 2.8 | . | . | . | . | .
CC1CSc2ccccc2NC1=S (stereo not given) | -7.1 | 21.4 | 11.4 | 1.6 | -2.0 | -8.9 | . | . | . | . | .
COc1ccc(-c2csc(N3C(=O)CNC3=S)n2)cc1 | . | 12.0 | . | . | . | . | . | . | . | . | .
CC(=O)[C@@H]1[C@@H](C(=O)c2ccc(F)cc2)[C@]2(C(=O)Nc3ccccc32)[C@H]2C=Cc3cc(F)ccc3N12 | -1.7 | -42.1 | 10.9 | -4.4 | 12.1 | -8.9 | . | . | . | . | .
Cc1ccccc1CC(=O)Nc1ccc(C(=O)N2CCCC2)cc1 | 17.1 | 8.3 | 41.0 | 54.5* | 0.1 | 4.1 | 43.8 | 39.8 | 69.0* | 77.6* | 53.2*
Cc1ccc(Cl)c(N/C=C/C(=O)c2ccccc2)c1 | 49.3 | -33.4 | 77.2* | 70.7* | 0.8 | 16.0 | 45.5 | 59.8* | 78.7* | 50.4* | 28.6
CC(=O)C1=CCC(c2ccccc2)N(Cc2ccccc2)C1 (stereo not given) | . | 11.6 | . | . | . | . | . | . | . | . | .
CC1=NN(C(N)=S)C(=O)C1N=Nc1c(Cl)cc([N+](=O)[O-])cc1Cl (stereo not given) | 95.4* | 47.2* | 97.8* | 81.7* | -32.1 | -20.8 | 96.1* | 96.2* | 101.3* | 94.7* | 65.4*
Cc1cc(C(=O)N/N=C/c2ccccc2)c(C)o1 | 34.4 | 20.7 | 47.2 | 73.6* | -4.6 | -28.0 | 59.3* | 57.3* | 84.8* | 83.2* | 60.4*
CCCCNS(=O)(=O)c1cccc(NC(=O)[C@@H]2O[C@H](CO)[C@H](O)[C@H](O)[C@H]2O)c1 | . | 15.2 | . | . | . | . | . | . | . | . | .
O=C(CCN1C(=O)S/C(=C/c2ccc(F)cc2)C1=O)Nc1ccc(O)c(C(=O)O)c1 | -1.9 | -268.5 | 3.6 | -2.3 | -16.6 | 3.5 | . | . | . | . | .
Cc1cccc(C)c1-n1c(C)cc(/C=N\Nc2ccc([N+](=O)[O-])cn2)c1C | -7.2 | 36.8 | -4.8 | -6.0 | -73.0 | 18.2 | . | . | . | . | .
Cc1cc(C(=O)N2CCC2(C)C(=O)Nc2cccc3ccccc23)nn1C (stereo not given) | . | 14.7 | . | . | . | . | . | . | . | . | .
NC(=O)c1ccsc1NC(=O)c1ccc(N2CCCC2=O)cc1 | 86.9* | -286.0 | 90.3* | 88.9* | 7.4 | -12.8 | 91.5* | 90.9* | 99.5* | 94.0* | 12.0
Cc1ccsc1C(=O)OCc1cc(=O)n2ccsc2n1 | 47.7 | -63.1 | 53.2* | 56.7* | -3.2 | 4.5 | 27.2 | 49.6 | 82.5* | 81.2* | 11.0
CCOC(=O)c1n[nH]n(-c2cc(Cl)cc(Cl)c2)c1=O | 3.6 | 6.4 | -12.7 | -8.4 | 0.5 | 9.0 | . | . | . | . | .
CCOC(=O)c1sc(NC(C)=O)cc1C | 0.7 | 3.6 | -6.8 | 1.7 | -1.9 | 3.1 | . | . | . | . | .
Cc1cc(NC(=O)CCN2C(=O)/C(=C/c3ccccc3F)SC2=S)no1 | -3.4 | . | -5.2 | 8.5 | -9.9 | -3.1 | . | . | . | . | .
COc1ccccc1-[n+]1c(C)cc(/C=C2\Sc3ccccc3N2C)cc1C | -0.2 | 39.3 | -3.5 | 1.6 | -57.9 | 5.3 | . | . | . | . | .
Cc1ccc2oc(-c3ccccc3)nc2c1 | 88.1* | -27.6 | 95.0* | 93.3* | 9.2 | 2.1 | -5.4 | 74.9* | 100.2* | 45.8 | 9.3
CCOC(=O)C1(C)CCCN1C(=O)c1ccc(C(F)(F)F)nc1C (stereo not given) | . | 17.4 | . | . | . | . | . | . | . | . | .
COc1ccc2sc(-c3ccccc3OC)c(-c3ccc(OCCN4CCOCC4)cc3)c2c1 | . | -34.1 | . | 0.2 | . | 28.4 | . | . | . | . | .
SMILES | SENP8 block-1 | SENP8 block-2 | SENP6 block | SENP7 inh | UBC13 inh | Apaf-1 inh | SENP8 confirm | SENP6 conf | SENP7 confirm | Casp3 select | SENP luc ctr
CCCS(=O)(=O)NC(=O)C1(C)CCN(C(=O)COc2ccccc2)C1 (stereo not given) | . | 7.9 | . | . | . | . | . | . | . | . | .
COC(=O)C[C@H]1C=C[C@H](NC(=O)C2CCOCC2)[C@@H](CO)O1 | . | 10.9 | . | . | . | . | . | . | . | . | .
O=C(c1cccc(S(=O)(=O)N2CCOCC2)c1)N(Cc1nnc(-c2ccccc2Cl)o1)C1CC1 | 5.3 | 16.6 | -8.0 | 3.5 | -5.2 | 1.0 | . | . | . | . | .
O=C(O)c1ccccc1C(=O)Nc1ccc(-n2nc(C(F)(F)F)cc2C(F)(F)F)cc1 | -8.1 | 31.9 | -5.2 | -6.8 | -15.1 | 1.8 | . | . | . | . | .
COc1cc(/C=N/NC(=O)c2nonc2C)ccc1O | 82.4* | 15.0 | 66.9* | 77.4* | -14.0 | 2.0 | 89.2* | 89.2* | 98.1* | 96.6* | 89.3*
O=C(c1ccc(-c2nc3ccccc3s2)s1)N1CCOCC1 | 93.6* | . | 96.9* | 96.0* | -3.0 | 0.9 | 90.7* | 97.0* | 101.1* | 96.3* | 68.8*
Cc1ccc(-n2ncc3c2ncn2c(C)nnc32)cc1C | 46.9 | -246.2 | 53.7* | -8.9 | 5.6 | 3.6 | 49.8 | 44.7 | 72.8* | 75.5* | 12.9
O=C1CCCC(O)=C1N=Nc1cccc(C(=O)O)c1 | 60.8* | 20.8 | 76.5* | 80.0* | -4.0 | 3.6 | 13.9 | 78.1* | 95.5* | 21.6 | 69.5*
O=C(Cc1ccc(Cl)cc1)Nc1ccccn1 | 3.7 | 9.4 | 7.3 | 6.5 | 1.2 | 5.8 | . | . | . | . | .
CN(CC(=O)Nc1ccccc1Cl)C(=O)COC(=O)c1cccs1 | 2.6 | 3.7 | -0.1 | 3.6 | 7.6 | -9.7 | . | . | . | . | .
CN1C(=O)C(CC(=O)O)S/C1=N\N=C\c1ccc(O)cc1O (stereo not given) | 28.3 | -42.0 | 60.6* | 41.1 | -12.4 | 0.8 | 34.3 | 32.6 | 73.6* | 79.5* | 40.2
O=c1[nH]c2ccccc2nc1/C=C(\O)c1cccs1 | 17.8 | -232.7 | 38.3 | 3.8 | -60.2 | -2.0 | . | . | . | . | .
Cc1csc(NC(=O)c2cccc(C)c2C)n1 | -3.6 | 6.4 | -2.6 | 2.8 | 3.8 | 7.8 | . | . | . | . | .
